Screening results as filed in PubChem BioAssay.
Compounds with a hit are over-represented: about 3.6% of the library has one in this group of screens.
SKKanGAS inh: SKKanGAS growth inhibition. inhibition, % at 7.5 µM. hit rate 1.3% among 300,000. S. pyogenes SKKanGAS, kanamycin growth, BacTiter-Glo, 6 h;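 active = mean replicate score, as percent of positive control median, at least 50; inconclusive = mean below 50 but one replicate at or above 50; inactive = mean and every replicate below 50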;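 also: strain carries kanamycin resistance gene driven by streptokinase promoter and grows in 40 µg/ml kanamycin; loss of luminescence reflects streptokinase promoter inhibition or plain growth inhibition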
CSC inhib: blocks cancer stem cells; cancer stem cell-like cells viability, luminescence; inhibition, % at 7.5 µM; hit rate 1.1% among 300,000; in the data active = inhibition above about 75%; inconclusive = no clear call, values can overlap the other calls; tested in HMLE shEcad cells
HIF activator: HIF pathway transcriptional activation; U2OS HRE-luciferase reporter, luminescence; normalized: DMSO 0%, desferrioxamine 100%; activation, % at 7.5 µM (by protocol); hit rate 0.32% among 300,000; AID 1910;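 active = mean activation of at least 10% of the iron chelator positive control signal, with at least half of replicates also reaching 10%; inconclusive = mean and replicate majority disagree about reaching 10%; inactive = mean and most replicates under 10%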
Beta apoptosis: beta cell apoptosis inhibition; INS-1E cytokine-induced death, ATP luminescence, 48 h; percent of positive-control rescue, neutral wells zero; protection from apoptosis, % (no concentration beside the values); hit rate 0.8% among 300,000; AID 435005;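 active = Every replicate reaches about 75%, or at least half do and their mean reaches it too, limit read from the data; inconclusive = At least half of replicates reach the limit but their mean does not; inactive = Under half of replicates reach the limit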;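 also: higher means more ATP so stronger rescue from cytokine killing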
T cruzi repl: blocks replication of Trypanosoma cruzi. T. cruzi beta-gal in NIH3T3, luminescence, 90 h. inhibition, % (no concentration beside the values). hit rate 1.4% among 300,000;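 active = mean inhibition across valid replicates above about 55%, limit read from the data; inconclusive = mean below that limit but half or more replicates reach it; inactive = mean below it, under half of replicates reach it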;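 also: signal also drops with host cell toxicity which is not excluded here; higher percent means less beta-gal luminescence so fewer parasites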
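System: mouse NIH/3T3 fibroblasts infected with β-gal-expressing T. cruzi Tulahuen C4 / Input: NIH/3T3 cells, 5,000 per well / Buffer or medium: Low-serum DMEM with 2% FBS / Probe or stimulus: 5000 reporter trypomastigotes per well / Schedule: ≥90 h infection period, 3 h prior cell attachment / Measured by: GalScreen luminescence, 60 min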
PfHsp90 set2: reduces growth (ATP signal) of yeast expressing P. falciparum Hsp90; S. cerevisiae expressing PfHsp90, BacTiter-Glo ATP, 48 h; yeast lacking PDR1 and PDR3 efflux regulators; inhibition, % at 9.4 µM; hit rate 0.32% among 310,000; AID 504621;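 active = every replicate shows inhibition above about 80%, whatever the replicate mean, limit read from the data; inconclusive = mean inhibition reaches the set limit but some replicate falls short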
Large screens that a line does not name were inactive.

Cc1cc(/C=C2\SC(=S)NC2=O)c(C)n1-c1ccccc1	none (no result: Beta apoptosis, PfHsp90 set2)
O=C(Nc1nc2c(s1)CCCC2)c1ccc(S(=O)(=O)N2CCCc3ccccc32)cc1	T cruzi repl 60
CCN(CC)CCN(C(=O)c1cc2c(ccc3ccccc32)oc1=O)c1nc2cc3c(cc2s1)OCCO3	CSC inhib 91, Beta apoptosis 102
CC(C)CN(C(=O)COC(=O)c1cc2ccccc2cc1O)c1c(N)n(Cc2ccccc2)c(=O)[nH]c1=O	none (no result: SKKanGAS inh, CSC inhib, HIF activator, Beta apoptosis, T cruzi repl)
c1ccc(N/N=C(\Cc2ncc[nH]2)c2ccccc2)cc1	none
CCCCOC(=O)Nc1nc2ccc([N+](=O)[O-])cc2s1	none
Cc1ccc(C(=O)NC2CCc3ccccc3C2=O)cc1 (centres undefined)	none
Cc1cc2oc(=O)cc(CN(C)Cc3ccccc3Cl)c2cc1C	SKKanGAS inh 62
CCCCCCCCCCCCN1[C@@H](CC(=O)O)c2cc(C(F)(F)F)ccc2S1(=O)=O	SKKanGAS inh 89, CSC inhib 104
CC(Oc1ccc(Cl)cc1C(N)=O)C(=O)N1CCc2ccccc21 (centres undefined)	none (no result: SKKanGAS inh, HIF activator, T cruzi repl)
Cc1ccc(S(=O)(=O)N2CCN(c3ncnc4sccc34)CC2)cc1	Beta apoptosis 89
CCC1(c2ccc(F)cc2)NC(=O)N(CC(=O)N2CCN(S(=O)(=O)c3ccc(C)cc3C)CC2)C1=O (centres undefined)	none (no result: SKKanGAS inh, CSC inhib, HIF activator, Beta apoptosis, T cruzi repl)
CCOc1ccc(S(=O)(=O)N(CC(=O)N/N=C/c2ccc(-c3ccc([N+](=O)[O-])cc3)o2)c2ccccc2)cc1	none
O=C(Cc1ccc(NC(=O)C2CCCN(C(=O)C3CCC3)C2)cc1)Nc1cccc(C(=O)N2CCCCC2)c1 (centres undefined)	none (no result: SKKanGAS inh, CSC inhib, HIF activator, Beta apoptosis, T cruzi repl)
Cc1c(CCCl)c(Cl)n2c(nc3ccccc32)c1C#N	PfHsp90 set2 103 (no result: SKKanGAS inh, CSC inhib, HIF activator, Beta apoptosis, T cruzi repl)
COc1ccc(/C=N/n2c(N)nc3ccccc32)cc1OC	none (no result: SKKanGAS inh, HIF activator, T cruzi repl)
Cn1c(C(=O)OC(C(=O)NC2CCCCC2)c2cccnc2)cc2sccc21 (centres undefined)	none
CCN(CC)S(=O)(=O)c1ccc(N2CCOCC2)c(NC(=O)C2=COCCO2)c1	none (no result: CSC inhib)
CCOc1ccc(Br)cc1C1C(C(=O)OC)=C(N)Oc2cc(N(C)C)ccc21 (centres undefined)	T cruzi repl 69
O=C(Nc1ccncc1)c1ccc(-c2ccccc2)cc1	T cruzi repl 58
COc1ccc(-n2c(C)cc(/C=C3\SC(=S)NC3=O)c2C)cc1	none
COc1cccc(/C=N/NC(N)=S)c1OCc1ccccc1Cl	T cruzi repl 59
O=C1NN(c2cccc(Br)c2)C(=O)/C1=C\c1ccccc1	CSC inhib 109.0
CCn1c(C)c(/C=N/Nc2nc3ccccc3s2)c2ccccc21	T cruzi repl 69.4 (no result: CSC inhib, Beta apoptosis, PfHsp90 set2)
Cc1ccsc1/C=N/NC(=O)Cc1ccc(Cl)cc1	none
CNc1cc(C)c(C#N)c2nc3ccccc3n12	none
Cc1ccc(SCCOCCN2CCc3ccccc3C2)cc1	T cruzi repl 60.5 (no result: PfHsp90 set2)
Cc1cccc(Oc2cc(NC(=O)Cn3cnc([N+](=O)[O-])n3)cc([N+](=O)[O-])c2)c1	none (no result: SKKanGAS inh, HIF activator, T cruzi repl)
CC1C(=O)C(C)C(c2ccc(Br)cc2)NC1c1ccc(Br)cc1 (centres undefined)	T cruzi repl 67.5
CN(C)c1cccc2c(C=C(C#N)C#N)ccc(N(C)C)c12	none
OCCCn1c(C2CCCN2c2nc(-c3ccc(F)cc3)cs2)nc2cc(Cl)c(Cl)cc21 (centres undefined)	PfHsp90 set2 107
CN(Cc1ccc(N(C)C)cc1)C(=O)c1cc2ccccc2o1	SKKanGAS inh 59.5
CC(C)=CCN1CCN(Cc2nc(-c3ccccc3)cs2)CC1CCO (centres undefined)	none
NC(=O)c1oc2ccccc2c1NC(=O)c1ccc([N+](=O)[O-])o1	SKKanGAS inh 73.0 (no result: CSC inhib)
O=C(Nc1ccc(S(=O)(=O)N2CCCCC2)cc1)C1CCCCC1	none
CCCCC(=O)NC(c1cccs1)c1cc(Cl)c2cccnc2c1O (centres undefined)	SKKanGAS inh 67, CSC inhib 120, HIF activator 34, Beta apoptosis 94, T cruzi repl inconclusive, PfHsp90 set2 103
CCNS(=O)(=O)c1ccc(CCC(=O)N2CCN(c3ccccc3F)CC2)cc1	none
O=S(=O)(NCc1ccncc1)c1ccc(S(=O)(=O)NCC2CCCO2)cc1 (centres undefined)	CSC inhib 140
CN1N=C(N)c2cn(C3OC(COP(=O)(O)O)C(O)C3O)c3ncnc1c23 (centres undefined)	none (no result: SKKanGAS inh, CSC inhib, HIF activator, Beta apoptosis, T cruzi repl)
CN1CCCC1CCNc1ccc2sc3ccccc3c(=O)c2c1 (centres undefined)	none
COc1cc(-c2noc(C)c2/C=C/c2ccc(OC(C)=O)cc2)cc(OC)c1OC	CSC inhib 109.2
CCC(C)N(CC(=O)Nc1cccc(C)c1C)C(=O)CCl (centres undefined)	T cruzi repl 69
COc1ccc(C(=O)CSc2nnc(CN3CCCCC3)n2-c2ccc(Cl)cc2)cc1OC	CSC inhib 140.1
Cn1c(SCC(=O)NC2(C#N)CCCCC2)nnc1-c1cccnc1	SKKanGAS inh 54 (no result: Beta apoptosis)
O=C(NN(c1ccccc1)c1ccccc1)c1ccc([N+](=O)[O-])o1	T cruzi repl 63.6
Cc1cc2c(cc1C)-c1c(ssc1=Nc1ccc(S(N)(=O)=O)cc1)C(C)(C)N2	SKKanGAS inh 50.0
Cc1ccc(N2C(=O)CC(N(CCc3ccccc3)C(=S)Nc3ccc(N(C)C)cc3)C2=O)cc1 (centres undefined)	CSC inhib 94.5
CN(CC(=O)Nc1cc(S(=O)(=O)N2CCCC2)ccc1Cl)Cc1nc2ccccc2c(=O)[nH]1	none (no result: SKKanGAS inh, CSC inhib, HIF activator, Beta apoptosis, T cruzi repl)
COc1ccc(C2CC(=O)C=C(NCc3ccc4c(c3)OCO4)C2)cc1 (centres undefined)	none
COc1ccccc1NC(=O)c1ccc(C(=O)Nc2ccccc2OC)nc1	none
Cc1ccc2nc(-c3ccccn3)c(NC3CCCC3)n2c1	SKKanGAS inh 96, Beta apoptosis 102, T cruzi repl 68
COc1ccc(NC(=O)/C(Cl)=C(/Cl)S(=O)Cc2ccccc2)cn1 (centres undefined)	Beta apoptosis 104, PfHsp90 set2 119 (no result: CSC inhib)
c1cncc(-c2noc(CC3CCCCC3)n2)c1	none
CCCCn1c(SCC(=O)NC2CC(C)(C)NC(C)(C)C2)nc2cc(S(N)(=O)=O)ccc21	none
C/C=C(\C)C(=O)N1CC2(CC(c3cccc(NC(=O)COc4ccc(Cl)cc4)c3)=NO2)C[C@@H]1C(N)=O (some centres undefined)	none
C=CCn1c(O)c(N=NC(=S)Nc2cccc(C)c2)c2ccccc21	SKKanGAS inh 94, T cruzi repl 59
C/C(=N\NC(N)=O)c1ccccc1	none
CCN(CC)c1ccc(NC(=O)CSc2nc3ccccc3c(=O)n2-c2cc(S(=O)(=O)N(C)C)ccc2C)cc1	none
Cc1oc2c(c1C(=O)O)C(=O)c1ccccc1C2=O	none
Brc1ccc(/C=N/Nc2nc3ccccc3o2)cc1	none
